One experiment relates to Staphylococcus aureus. The experiment in a line: Antibacterial activity against Staphylococcus aureus by agar plate diffusion assay. It is filed as functional.
The subject of another experiment is NCI-H460. Description: Cytotoxicity against human H460 cells. It is filed as functional, cell-based. The method, boiled down:
(§1)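 Panel of three human tumour lines: MCF-7 breast carcinoma, NCI-H460 large cell lung carcinoma and SF-268 astrocytoma. The cytotoxicity protocol follows the group's earlier reports.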

The test system of another experiment is Candida albicans. The experiment in a line: Antifungal activity against Candida albicans by agar plate diffusion assay. It counts as functional, organism-based.
The subject of another experiment is MCF7. The experiment in a line: Cytotoxicity against human MCF7 cells. It counts as functional, cell-based. The method, boiled down:
as §1

For experiment [1], the target named is 3',5'-cyclic-AMP phosphodiesterase 4B (Homo sapiens, UniProt Q07343). The experiment in a line: Inhibition of human PDE4B2.
Chain of 3',5'-cyclic-AMP phosphodiesterase 4B (Q07343 whole entry): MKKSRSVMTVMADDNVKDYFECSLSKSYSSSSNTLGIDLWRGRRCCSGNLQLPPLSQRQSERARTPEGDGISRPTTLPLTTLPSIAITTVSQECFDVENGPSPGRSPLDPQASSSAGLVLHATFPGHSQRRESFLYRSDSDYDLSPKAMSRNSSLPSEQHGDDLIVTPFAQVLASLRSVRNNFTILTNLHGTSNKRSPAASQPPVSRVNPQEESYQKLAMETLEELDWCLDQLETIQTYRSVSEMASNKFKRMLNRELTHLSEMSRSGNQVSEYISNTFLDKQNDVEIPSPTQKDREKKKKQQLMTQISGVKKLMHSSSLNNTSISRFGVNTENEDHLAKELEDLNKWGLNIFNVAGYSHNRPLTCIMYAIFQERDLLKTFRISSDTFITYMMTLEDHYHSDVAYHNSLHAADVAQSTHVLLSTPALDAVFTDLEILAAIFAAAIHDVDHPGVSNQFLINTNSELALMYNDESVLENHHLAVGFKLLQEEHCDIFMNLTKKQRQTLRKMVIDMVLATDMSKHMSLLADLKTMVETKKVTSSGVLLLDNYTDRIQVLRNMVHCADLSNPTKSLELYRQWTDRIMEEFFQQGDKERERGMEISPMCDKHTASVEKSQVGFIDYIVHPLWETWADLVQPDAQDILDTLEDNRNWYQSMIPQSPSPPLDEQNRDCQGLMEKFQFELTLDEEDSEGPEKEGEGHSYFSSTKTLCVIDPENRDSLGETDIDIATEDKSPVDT
The subject of another experiment is SF-268. Description: Cytotoxicity against human SF268 cells. It is filed as functional, cell-based. The method, boiled down:
as §1

The nature of experiment [2]: Inhibition of cAMP-PDE (unknown origin). Also on record: species or system Homo sapiens.
The nature of experiment [3]: Inhibition of cGMP-PDE (unknown origin). On the set-up: species or system Homo sapiens.

Converted amounts (≈) assume the structure as drawn. The source made the active and inactive calls. The calls are words filed in the database; no cut-off is given here.

A word on the MIC: it is the least concentration at which growth counts as inhibited. Read a low MIC as inhibition by little substance. The term IC50 denotes the point on the concentration scale where inhibition reaches its midpoint. Low readings indicate greater potency, high ones weaker potency. As for `COC1=C(c2ccccc2)C(=O)C=C(c2ccccc2)C1=O` [BETULINAN C], inhibition of growth with Staphylococcus aureus (MIC) required 25 µg/mL (≈ 86.1 µM). Moreover, the result in the experiment with NCI-H460, with MCF7 and in the experiment with SF-268 was Active. The result in the experiment on Candida albicans was inactive. In addition, the IC50 in experiment [1] is 17 µM.
Take `COC1=C(c2ccccc2)C(=O)C(OC)=C(c2ccccc2)C1=O` [BETULINAN A]: the outcome in the experiment on NCI-H460, in the experiment with MCF7 and in the experiment on SF-268 was inactive. In addition, in experiment [1], 44 µM corresponded to half-maximal inhibition (IC50).
Turning to `COc1cc(-c2ccccc2)c(O)c(O)c1-c1ccccc1` [TERFEROL], the IC50 came out at 0.82 µM in experiment [2] and 0.96 µM in experiment [3].
Molecule `COc1c(O)c(-c2ccccc2)cc(O)c1-c1ccccc1` gave an MIC in the experiment on Staphylococcus aureus of 25 µg/mL (≈ 85.5 µM). Moreover, the result in the experiment with NCI-H460, in the experiment on MCF7 and in the experiment with SF-268 was Active. In the experiment on Candida albicans, the outcome was inactive. The molecule also showed an IC50 in experiment [1] of 31 µM.
